Source: ChEMBL document CHEMBL4393735, “Molecular modelling, synthesis, and biological evaluations of a 3,5-disubstituted isoxazole fatty acid analogue as a PPARα-selective agonist” (Bioorg Med Chem, 2019)
Calls of active or inactive are those of the source.

Legend:
[1] = molecular target: T1, Peroxisome proliferator-activated receptor alpha (Homo sapiens) (UniProt Q07869); test: Agonist activity at PPARalpha in human Huh7 cells assessed as PPARA mRNA expression at 50 uM measured after 18 hrs by qRT-PCR analysis; type: cell-based
T1 sequence (whole entry): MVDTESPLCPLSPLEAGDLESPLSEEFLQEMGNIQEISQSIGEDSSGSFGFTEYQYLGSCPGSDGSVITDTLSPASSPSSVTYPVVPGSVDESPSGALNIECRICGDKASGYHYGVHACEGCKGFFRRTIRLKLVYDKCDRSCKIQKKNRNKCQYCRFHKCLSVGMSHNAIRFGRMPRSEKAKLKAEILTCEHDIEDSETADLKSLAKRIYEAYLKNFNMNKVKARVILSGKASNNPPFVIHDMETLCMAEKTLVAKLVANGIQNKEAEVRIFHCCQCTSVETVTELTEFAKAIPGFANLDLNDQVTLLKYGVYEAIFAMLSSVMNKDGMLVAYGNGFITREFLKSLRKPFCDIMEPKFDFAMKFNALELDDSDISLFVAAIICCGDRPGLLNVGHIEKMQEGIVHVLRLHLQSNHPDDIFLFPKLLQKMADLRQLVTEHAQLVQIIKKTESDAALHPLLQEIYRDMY
Method in brief: (§1)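 Treatment for 18 h at 50 μM (or 1 μM for the 1 μM agents), DMSO vehicle. Harvested for qPCR. mRNA normalized to TBP by the comparative threshold method, expressed relative to DMSO control. Two biological replicates run in duplicate, mean ± SEM. Primary hepatocytes came from male C57BL/6N mice aged 7–8 weeks, isolated by portal-vein perfusion and digestion, seeded on collagen I and used on day 2. HuH-7 cells were kept in DMEM with 10% FBS and ITS.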

[2] = molecular target: T1, Peroxisome proliferator-activated receptor alpha (Homo sapiens); test: Agonist activity at PPARalpha in human Huh7 cells assessed as SCD1 mRNA expression at 50 uM measured after 18 hrs by qRT-PCR analysis; type: cell-based; method in brief: as §1
[3] = molecular target: T1, Peroxisome proliferator-activated receptor alpha (Homo sapiens); test: Agonist activity at PPARalpha in human Huh7 cells assessed as SREBF1 mRNA expression at 50 uM measured after 18 hrs by qRT-PCR analysis; type: cell-based; method in brief: as §1
[4] = molecular target: T2, Peroxisome proliferator-activated receptor alpha (Mus musculus) (UniProt P23204); test: Agonist activity at PPARalpha in C57BL/6N mouse primary hepatocytes assessed as PPARA mRNA expression at 50 uM measured after 18 hrs by qRT-PCR analysis; type: cell-based; method in brief: as §1
T2 sequence (whole entry): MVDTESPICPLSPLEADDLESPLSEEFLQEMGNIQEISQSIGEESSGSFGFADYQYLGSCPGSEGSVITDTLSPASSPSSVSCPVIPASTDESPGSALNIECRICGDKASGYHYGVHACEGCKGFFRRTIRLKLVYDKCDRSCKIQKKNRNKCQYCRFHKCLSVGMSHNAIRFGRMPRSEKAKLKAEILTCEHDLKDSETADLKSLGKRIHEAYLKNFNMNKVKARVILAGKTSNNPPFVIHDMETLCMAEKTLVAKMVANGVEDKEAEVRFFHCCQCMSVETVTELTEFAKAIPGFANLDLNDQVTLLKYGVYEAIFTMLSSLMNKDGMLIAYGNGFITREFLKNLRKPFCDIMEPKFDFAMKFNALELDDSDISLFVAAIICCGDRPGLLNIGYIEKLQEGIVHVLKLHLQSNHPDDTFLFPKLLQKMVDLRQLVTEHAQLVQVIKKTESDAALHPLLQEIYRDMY

[5] = molecular target: T2, Peroxisome proliferator-activated receptor alpha (Mus musculus); test: Agonist activity at PPARalpha in C57BL/6N mouse primary hepatocytes assessed as SCD1 mRNA expression at 50 uM measured after 18 hrs by qRT-PCR analysis; type: cell-based; method in brief: as §1
[6] = molecular target: T2, Peroxisome proliferator-activated receptor alpha (Mus musculus); test: Agonist activity at PPARalpha in C57BL/6N mouse primary hepatocytes assessed as SREBF1 mRNA expression at 50 uM measured after 18 hrs by qRT-PCR analysis; type: cell-based; method in brief: as §1
SGBS [7] = test: Upregulation of PPARgamma gene expression in human preadipocyte derived from Simpson-Golabi-Behmel syndrome (SGBS) patient at 25 uM measured for 12 days by qRT-PCR analysis; type: functional, cell-based
Method in brief: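 SGBS cells grown 4 days in biotin/D-pantothenate medium, then differentiated without FBS (apo-transferrin, insulin, T3, hydrocortisol, IBMX, dexamethasone) with 25 μM compound or 0.1 % DMSO added from day 0. After 4 days, switched to maintenance medium without IBMX/dexamethasone, renewed day 8. qPCR on days 0, 4, 8, 12, normalized to TBP (comparative threshold) and to day 0. Minimum three biological replicates in duplicate, mean ± SEM.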

SGBS [8] = test: Upregulation of CEBPA gene expression in human preadipocyte derived from Simpson-Golabi-Behmel syndrome (SGBS) patient at 25 uM measured for 12 days by qRT-PCR analysis; type: functional, cell-based
Method in brief: (§2)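 SGBS cells were differentiated with serum-free induction medium containing 25 μM test agent, 2 μM rosiglitazone or 0.1% DMSO from day 0. IBMX and dexamethasone were removed on day 4 and medium was renewed on day 8. RNA was taken on days 0, 4, 8 and 12 for qPCR, normalized to TBP and to day 0. At least three biological replicates in duplicate, two-way ANOVA with Bonferroni.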

SGBS [9] = test: Upregulation of ACSL1 gene expression in human preadipocyte derived from Simpson-Golabi-Behmel syndrome (SGBS) patient at 25 uM measured for 12 days by qRT-PCR analysis; type: functional, cell-based; method in brief: as §2
SGBS [10] = test: Upregulation of CD36 gene expression in human preadipocyte derived from Simpson-Golabi-Behmel syndrome (SGBS) patient at 25 uM measured for 12 days by qRT-PCR analysis; type: functional, cell-based; method in brief: as §2
SGBS [11] = test: Upregulation of FABP4 gene expression in human preadipocyte derived from Simpson-Golabi-Behmel syndrome (SGBS) patient at 25 uM measured for 12 days by qRT-PCR analysis; type: functional, cell-based; method in brief: as §2
SGBS [12] = test: Upregulation of PLIN1 gene expression in human preadipocyte derived from Simpson-Golabi-Behmel syndrome (SGBS) patient at 25 uM measured for 12 days by qRT-PCR analysis; type: functional, cell-based; method in brief: as §2
SGBS [13] = test: Upregulation of ADIPOQ gene expression in human preadipocyte derived from Simpson-Golabi-Behmel syndrome (SGBS) patient at 25 uM measured for 12 days by qRT-PCR analysis; type: functional, cell-based; method in brief: as §2
SGBS [14] = test: Upregulation of ANGPTL4 gene expression in human preadipocyte derived from Simpson-Golabi-Behmel syndrome (SGBS) patient at 25 uM measured for 12 days by qRT-PCR analysis; type: functional, cell-based; method in brief: as §2
SGBS [15] = test: Induction of adipocyte differentiation in human preadipocyte derived from Simpson-Golabi-Behmel syndrome (SGBS) patient assessed as lipid accumulation at 25 uM measured for 12 days by Oil red O staining based microscopic analysis; type: functional, cell-based
Method in brief: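 Differentiation of SGBS preadipocytes was started in serum-free medium with transferrin, insulin, T3, hydrocortisol, IBMX and dexamethasone, plus 25 μM test agent, 2 μM rosiglitazone or 0.1% DMSO. On day 4 medium was switched to lack IBMX and dexamethasone, and it was renewed on day 8. Cells were fixed with 4% PFA and stained with 0.3% Oil Red O on days 0, 4, 8 and 12, then photographed.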

[16] = molecular target: T2, Peroxisome proliferator-activated receptor alpha (Mus musculus); test: Agonist activity at PPARalpha in C57BL/6N mouse primary hepatocytes assessed as activation of Scd1 mRNA expression at 1 uM measured after 18 hrs by qRT-PCR analysis; type: cell-based; method in brief: as §1
[17] = molecular target: T2, Peroxisome proliferator-activated receptor alpha (Mus musculus); test: Agonist activity at PPARalpha in C57BL/6N mouse primary hepatocytes assessed as activation of Cpt1a mRNA expression at 1 uM measured after 18 hrs by qRT-PCR analysis; type: cell-based; method in brief: as §1
[18] = molecular target: T1, Peroxisome proliferator-activated receptor alpha (Homo sapiens); test: Agonist activity at PPARalpha in human Huh7 cells assessed as SREBF1 mRNA expression at 1 uM measured after 18 hrs by qRT-PCR analysis; type: cell-based; method in brief: as §1
[19] = molecular target: T1, Peroxisome proliferator-activated receptor alpha (Homo sapiens); test: Agonist activity at PPARalpha in human Huh7 cells assessed as SCD1 mRNA expression at 1 uM measured after 18 hrs by qRT-PCR analysis; type: cell-based; method in brief: as §1
[20] = molecular target: T1, Peroxisome proliferator-activated receptor alpha (Homo sapiens); test: Agonist activity at PPARalpha in human Huh7 cells assessed as PPARA mRNA expression at 1 uM measured after 18 hrs by qRT-PCR analysis; type: cell-based; method in brief: as §1
[21] = molecular target: T1, Peroxisome proliferator-activated receptor alpha (Homo sapiens); test: Agonist activity at PPARalpha in human Huh7 cells assessed as activation of CPT1A mRNA expression at 1 uM measured after 18 hrs by qRT-PCR analysis; type: cell-based; method in brief: as §1
[22] = molecular target: T2, Peroxisome proliferator-activated receptor alpha (Mus musculus); test: Agonist activity at PPARalpha in C57BL/6N mouse primary hepatocytes assessed as activation of Srebf1 mRNA expression at 1 uM measured after 18 hrs by qRT-PCR analysis; type: cell-based; method in brief: as §1

| Activity [1] | Activity [2] | Activity [3] | Activity [4] | Activity [5] | Activity [6] | SMILES | Activity (SGBS [7]) | Activity (SGBS [8]) | Activity (SGBS [9]) | Activity (SGBS [10]) | Activity (SGBS [11]) | Activity (SGBS [12]) | Activity (SGBS [13]) | Activity (SGBS [14]) | Activity (SGBS [15]) | also measured |
| --- | --- | --- | --- | --- | --- | --- | --- | --- | --- | --- | --- | --- | --- | --- | --- | --- |
| inactive | inactive | inactive | Active | inactive | inactive | CCCCC/C=C/C(=O)CCCCCCCC(=O)O | Active | Active | Active | Active | Active | Active | Active | Active | Active | – |
| inactive | inactive | inactive | Active | inactive | inactive | CCCCCCCC(=O)/C=C/CCCCCC(=O)O | Active | Active | Active | Active | Active | Active | Active | Active | Active | – |
| – | – | – | – | – | – | CC(C)(Sc1ccc(CCN(CCCCC2CCCCC2)C(=O)NC2CCCCC2)cc1)C(=O)O | – | – | – | – | – | – | – | – | – | Activity [16]: Active; Activity [17]: Active; Activity [18]: inactive; Activity [19]: inactive; Activity [20]: inactive; Activity [21]: Active; Activity [22]: Active |
